Columns and labels:
[1] = tested on: Hepatitis C virus; assay: Antiviral activity against HCV genotype 1b in Huh7 cells assessed as inhibition of viral RNA replication after 72 hrs by ribonuclease protection assay; type: functional, organism-based, Hepacivirus hominis; conditions: Huh-7, 72 h
Outline: (§1)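 Huh-7 (HB-1) cells carrying a subgenomic bicistronic neomycin-resistance replicon from HCV genotype 1b. Compound incubated with cells 24 h or 72 h. Intracellular replicon RNA then quantified by in situ ribonuclease protection. EC50 taken as the mean of at least two separate determinations.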

[2] = tested on: Hepatitis C virus; assay: Antiviral activity against HCV genotype 1b in Huh7 cells assessed as inhibition of viral RNA replication after 24 hrs by ribonuclease protection assay; type: functional, organism-based, Hepacivirus hominis; conditions: Huh-7, 24 h; outline: as §1
[3] = Cytotoxicity against Huh7 cells after 24 hrs by MTS assay; type: cell-based, Huh-7; conditions: human
Outline: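 Nucleoside cytotoxicity in the replicon-bearing Huh-7 cells, measured by MTS assay after 24 h exposure. Result expressed as CC50.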

Structure (SMILES)	EC50 [1]	EC50 [2]	CC50 at 24 h [3]
C[C@@]1(O)[C@H](O)[C@@H](CO)O[C@H]1c1coc2c(N)ncnc12	8100 nM	22 µM	> 100 µM
C[C@@]1(O)[C@H](O)[C@@H](CO)O[C@H]1c1c[nH]c2c(N)ncnc12	59700 nM	> 100 µM	> 100 µM
C[C@@]1(O)[C@H](O)[C@@H](CO)O[C@H]1n1cnc2c(N)ncnc21	200 nM	0.25 µM	> 100 µM
C[C@@]1(O)[C@H](O)[C@@H](CO)O[C@H]1n1ccc2c(N)ncnc21 [BETA-2'-C-METHYL-7-DEAZA-ADENOSINE]	110 nM	0.3 µM	> 100 µM
CC(C)[C@H](N)C(=O)O[C@@H]1[C@@H](CO)O[C@@H](n2ccc(N)nc2=O)[C@]1(C)O [VALOPICITABINE]	1500 nM	7.45 µM	> 100 µM

— ChEMBL document CHEMBL1149594, “Synthesis and HCV inhibitory properties of 9-deaza- and 7,9-dideaza-7-oxa-2'-C-methyladenosine” (Bioorg Med Chem, 2007)
